Values belong to the compound of their own block, whether it stands above or below them.
Tests used:
[1] = biological target: Epithelial discoidin domain-containing receptor 1 (Homo sapiens) (UniProt Q08345); assay: Inhibition of human recombinant DDR1 at 500 nM in presence of ATP by radiometric assay relative to control
[2] = biological target: T1, Interleukin-1 receptor-associated kinase 4 (Homo sapiens) (UniProt Q9NWZ3); assay: Inhibition of human recombinant IRAK4 at 500 nM in presence of ATP by radiometric assay relative to control
T1 sequence (whole entry): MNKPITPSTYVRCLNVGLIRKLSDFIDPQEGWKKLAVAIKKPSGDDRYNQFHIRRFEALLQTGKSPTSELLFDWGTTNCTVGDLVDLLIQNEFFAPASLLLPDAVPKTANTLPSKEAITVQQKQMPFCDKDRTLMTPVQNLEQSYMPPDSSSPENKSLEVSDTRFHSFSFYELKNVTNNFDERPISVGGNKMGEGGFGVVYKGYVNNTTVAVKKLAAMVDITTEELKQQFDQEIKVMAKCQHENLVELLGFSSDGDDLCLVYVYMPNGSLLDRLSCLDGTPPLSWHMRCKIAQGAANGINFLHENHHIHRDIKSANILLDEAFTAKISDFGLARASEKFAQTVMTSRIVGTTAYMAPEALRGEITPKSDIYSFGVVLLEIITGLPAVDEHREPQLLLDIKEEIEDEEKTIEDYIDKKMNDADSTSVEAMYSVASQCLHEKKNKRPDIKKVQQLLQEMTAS

[3] = biological target: T2, Dual specificity tyrosine-phosphorylation-regulated kinase 2 (Homo sapiens) (UniProt Q92630); assay: Inhibition of human recombinant DYRK2 at 40 nM in presence of ATP by radiometric assay relative to control
T2 sequence (whole entry): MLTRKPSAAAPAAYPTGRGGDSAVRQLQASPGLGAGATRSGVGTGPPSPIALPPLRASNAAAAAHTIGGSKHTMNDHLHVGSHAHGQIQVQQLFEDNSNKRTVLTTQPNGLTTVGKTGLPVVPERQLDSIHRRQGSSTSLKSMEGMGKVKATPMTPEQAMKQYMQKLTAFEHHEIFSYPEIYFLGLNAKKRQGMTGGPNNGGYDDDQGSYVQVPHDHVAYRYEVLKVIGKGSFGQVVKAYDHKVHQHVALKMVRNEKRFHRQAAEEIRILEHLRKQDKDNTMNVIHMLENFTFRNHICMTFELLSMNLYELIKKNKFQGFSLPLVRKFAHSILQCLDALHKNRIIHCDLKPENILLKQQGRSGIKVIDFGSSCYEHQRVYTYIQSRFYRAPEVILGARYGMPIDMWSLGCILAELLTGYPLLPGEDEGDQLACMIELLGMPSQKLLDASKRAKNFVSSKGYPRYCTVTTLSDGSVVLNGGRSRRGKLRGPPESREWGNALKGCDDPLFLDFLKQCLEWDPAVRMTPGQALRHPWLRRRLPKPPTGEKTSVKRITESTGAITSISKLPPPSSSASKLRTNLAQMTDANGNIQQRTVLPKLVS

[4] = biological target: T3, TGF-beta receptor type-1 (Homo sapiens) (UniProt P36897); assay: Inhibition of human recombinant TGFbR1 at 40 nM in presence of ATP by radiometric assay relative to control
T3 sequence (whole entry): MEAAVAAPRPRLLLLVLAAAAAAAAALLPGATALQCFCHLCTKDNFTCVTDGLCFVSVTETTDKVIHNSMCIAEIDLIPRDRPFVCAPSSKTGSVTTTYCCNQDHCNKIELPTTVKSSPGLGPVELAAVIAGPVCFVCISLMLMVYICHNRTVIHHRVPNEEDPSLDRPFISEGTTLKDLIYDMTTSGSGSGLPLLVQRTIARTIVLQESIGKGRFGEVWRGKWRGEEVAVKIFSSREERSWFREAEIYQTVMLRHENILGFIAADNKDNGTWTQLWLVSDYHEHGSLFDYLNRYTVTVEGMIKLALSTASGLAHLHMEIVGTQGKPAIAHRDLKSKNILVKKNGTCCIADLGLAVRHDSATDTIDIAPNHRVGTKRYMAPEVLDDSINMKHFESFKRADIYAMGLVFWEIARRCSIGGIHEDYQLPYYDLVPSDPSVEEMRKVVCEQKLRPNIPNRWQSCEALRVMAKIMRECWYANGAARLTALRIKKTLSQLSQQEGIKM

[5] = biological target: Cyclin-dependent kinase 7 (Homo sapiens) (UniProt P50613); assay: Inhibition of human recombinant CDK7 at 40 nM related to control ULK1
[6] = biological target: Protein-tyrosine kinase 2-beta (Homo sapiens) (UniProt Q14289); assay: Inhibition of human recombinant PYK2 at 15 nM related to control ULK1
[7] = biological target: Serine/threonine-protein kinase SIK3 (Homo sapiens) (UniProt Q9Y2K2); assay: Inhibition of human recombinant QSK at 15 nM related to control ULK1
[8] = biological target: Vascular endothelial growth factor receptor 2 (Homo sapiens) (UniProt P35968); assay: Inhibition of human recombinant KDR at 15 nM in presence of ATP by radiometric assay relative to control
[9] = biological target: Leukocyte tyrosine kinase receptor (Homo sapiens) (UniProt P29376); assay: Inhibition of human recombinant LTK at 15 nM related to control ULK1
[10] = biological target: T4, Aurora kinase C (Homo sapiens) (UniProt Q9UQB9); assay: Inhibition of human recombinant AurC at 15 nM in presence of ATP by radiometric assay relative to control
T4 sequence (whole entry): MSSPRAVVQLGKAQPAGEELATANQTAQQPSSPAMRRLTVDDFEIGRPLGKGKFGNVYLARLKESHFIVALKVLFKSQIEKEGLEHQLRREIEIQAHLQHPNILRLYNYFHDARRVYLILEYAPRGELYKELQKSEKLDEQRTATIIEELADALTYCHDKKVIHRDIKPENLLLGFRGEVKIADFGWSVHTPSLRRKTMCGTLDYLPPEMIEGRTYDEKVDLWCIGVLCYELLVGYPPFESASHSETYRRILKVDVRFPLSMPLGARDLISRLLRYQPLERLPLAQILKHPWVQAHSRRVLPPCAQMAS
Procedure, shortened: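 Part of a radiometric in vitro activity panel of 327 recombinant human kinases. Each kinase was tested in duplicate at one inhibitor concentration. Activity remaining was expressed as a percentage of the vehicle control, and percent inhibition was taken as 100 minus that value.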

Sequence of Vascular endothelial growth factor receptor 2 (Homo sapiens) (P35968 whole entry): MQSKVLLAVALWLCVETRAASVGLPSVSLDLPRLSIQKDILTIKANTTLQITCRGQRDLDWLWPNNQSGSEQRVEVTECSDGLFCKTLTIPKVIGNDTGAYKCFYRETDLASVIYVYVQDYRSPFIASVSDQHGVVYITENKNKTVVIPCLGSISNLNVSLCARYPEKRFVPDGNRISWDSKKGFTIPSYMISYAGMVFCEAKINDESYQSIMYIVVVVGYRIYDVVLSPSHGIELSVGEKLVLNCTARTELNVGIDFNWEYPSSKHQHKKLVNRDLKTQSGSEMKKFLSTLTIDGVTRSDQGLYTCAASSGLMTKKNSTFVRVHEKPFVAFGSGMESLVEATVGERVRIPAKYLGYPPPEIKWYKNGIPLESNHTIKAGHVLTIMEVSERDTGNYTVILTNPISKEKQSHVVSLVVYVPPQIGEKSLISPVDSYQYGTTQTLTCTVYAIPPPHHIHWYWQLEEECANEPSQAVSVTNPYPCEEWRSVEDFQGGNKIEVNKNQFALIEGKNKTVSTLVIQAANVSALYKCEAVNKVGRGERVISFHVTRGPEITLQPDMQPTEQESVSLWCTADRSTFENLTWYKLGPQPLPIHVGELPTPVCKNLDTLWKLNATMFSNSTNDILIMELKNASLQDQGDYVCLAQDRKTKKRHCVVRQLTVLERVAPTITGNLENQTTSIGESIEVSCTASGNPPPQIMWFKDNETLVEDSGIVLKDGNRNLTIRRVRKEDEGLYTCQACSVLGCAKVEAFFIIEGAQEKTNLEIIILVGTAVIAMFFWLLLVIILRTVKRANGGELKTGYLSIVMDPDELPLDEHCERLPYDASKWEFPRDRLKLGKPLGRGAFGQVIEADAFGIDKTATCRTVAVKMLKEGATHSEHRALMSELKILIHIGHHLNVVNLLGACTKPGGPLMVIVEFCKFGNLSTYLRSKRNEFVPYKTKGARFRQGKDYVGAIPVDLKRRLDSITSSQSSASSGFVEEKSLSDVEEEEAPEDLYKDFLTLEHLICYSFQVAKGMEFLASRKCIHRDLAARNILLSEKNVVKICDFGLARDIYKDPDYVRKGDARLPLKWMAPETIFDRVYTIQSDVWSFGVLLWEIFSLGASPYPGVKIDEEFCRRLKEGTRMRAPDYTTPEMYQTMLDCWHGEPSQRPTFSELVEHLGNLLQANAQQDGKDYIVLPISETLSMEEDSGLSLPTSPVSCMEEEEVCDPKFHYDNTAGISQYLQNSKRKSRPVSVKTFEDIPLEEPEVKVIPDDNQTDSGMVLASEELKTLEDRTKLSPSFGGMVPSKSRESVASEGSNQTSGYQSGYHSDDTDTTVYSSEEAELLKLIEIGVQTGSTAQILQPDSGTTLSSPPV
Sequence of Protein-tyrosine kinase 2-beta (Homo sapiens) (Q14289 whole entry, looked up): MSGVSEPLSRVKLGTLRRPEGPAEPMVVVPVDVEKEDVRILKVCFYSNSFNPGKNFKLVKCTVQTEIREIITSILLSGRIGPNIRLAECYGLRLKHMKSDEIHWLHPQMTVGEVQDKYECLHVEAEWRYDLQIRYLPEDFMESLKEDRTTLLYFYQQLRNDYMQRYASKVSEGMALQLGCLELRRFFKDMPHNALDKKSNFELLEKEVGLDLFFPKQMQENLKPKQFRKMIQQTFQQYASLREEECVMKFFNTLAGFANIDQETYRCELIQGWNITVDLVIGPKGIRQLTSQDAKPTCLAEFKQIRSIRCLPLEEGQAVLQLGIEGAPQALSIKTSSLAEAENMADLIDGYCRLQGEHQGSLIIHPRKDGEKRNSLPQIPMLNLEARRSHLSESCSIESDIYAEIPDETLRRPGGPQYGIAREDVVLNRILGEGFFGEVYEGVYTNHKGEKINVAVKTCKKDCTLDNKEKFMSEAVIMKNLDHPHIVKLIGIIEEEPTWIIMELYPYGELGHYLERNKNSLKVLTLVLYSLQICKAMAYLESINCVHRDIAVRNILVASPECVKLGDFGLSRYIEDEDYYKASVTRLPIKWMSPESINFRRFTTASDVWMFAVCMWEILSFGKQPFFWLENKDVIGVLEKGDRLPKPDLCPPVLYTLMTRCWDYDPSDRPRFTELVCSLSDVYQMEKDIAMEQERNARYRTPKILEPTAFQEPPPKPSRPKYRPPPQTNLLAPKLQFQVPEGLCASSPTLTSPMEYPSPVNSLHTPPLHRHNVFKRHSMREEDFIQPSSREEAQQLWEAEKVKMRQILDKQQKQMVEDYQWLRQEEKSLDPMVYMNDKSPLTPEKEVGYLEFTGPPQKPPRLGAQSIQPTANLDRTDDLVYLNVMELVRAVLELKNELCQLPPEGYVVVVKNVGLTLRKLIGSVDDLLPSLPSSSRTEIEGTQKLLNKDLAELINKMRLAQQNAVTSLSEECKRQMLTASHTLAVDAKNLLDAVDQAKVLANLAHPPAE
Sequence of Leukocyte tyrosine kinase receptor (Homo sapiens) (P29376 whole entry): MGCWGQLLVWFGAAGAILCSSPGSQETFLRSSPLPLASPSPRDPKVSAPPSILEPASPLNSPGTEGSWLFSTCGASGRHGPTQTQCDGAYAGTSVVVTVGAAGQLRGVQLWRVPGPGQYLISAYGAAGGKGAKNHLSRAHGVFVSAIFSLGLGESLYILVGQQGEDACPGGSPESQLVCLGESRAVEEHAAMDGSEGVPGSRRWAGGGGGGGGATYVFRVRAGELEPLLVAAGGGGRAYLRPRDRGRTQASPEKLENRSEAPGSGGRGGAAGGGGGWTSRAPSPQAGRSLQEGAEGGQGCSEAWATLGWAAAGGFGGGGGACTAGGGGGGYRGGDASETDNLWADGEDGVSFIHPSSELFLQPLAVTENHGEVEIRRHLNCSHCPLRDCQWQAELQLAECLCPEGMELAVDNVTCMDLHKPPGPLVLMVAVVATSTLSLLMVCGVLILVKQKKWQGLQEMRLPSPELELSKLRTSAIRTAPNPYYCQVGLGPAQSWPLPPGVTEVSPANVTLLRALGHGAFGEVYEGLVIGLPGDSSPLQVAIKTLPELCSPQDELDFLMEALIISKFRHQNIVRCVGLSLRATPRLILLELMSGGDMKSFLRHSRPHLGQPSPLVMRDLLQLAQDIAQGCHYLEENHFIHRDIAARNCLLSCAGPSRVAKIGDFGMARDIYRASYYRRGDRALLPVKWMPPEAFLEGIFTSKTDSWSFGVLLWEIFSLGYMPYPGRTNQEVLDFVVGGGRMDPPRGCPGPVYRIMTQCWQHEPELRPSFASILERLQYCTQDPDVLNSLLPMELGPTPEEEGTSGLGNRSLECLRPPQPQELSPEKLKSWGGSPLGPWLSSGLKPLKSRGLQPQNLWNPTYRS
Sequence of Serine/threonine-protein kinase SIK3 (Homo sapiens) (Q9Y2K2 whole entry, looked up): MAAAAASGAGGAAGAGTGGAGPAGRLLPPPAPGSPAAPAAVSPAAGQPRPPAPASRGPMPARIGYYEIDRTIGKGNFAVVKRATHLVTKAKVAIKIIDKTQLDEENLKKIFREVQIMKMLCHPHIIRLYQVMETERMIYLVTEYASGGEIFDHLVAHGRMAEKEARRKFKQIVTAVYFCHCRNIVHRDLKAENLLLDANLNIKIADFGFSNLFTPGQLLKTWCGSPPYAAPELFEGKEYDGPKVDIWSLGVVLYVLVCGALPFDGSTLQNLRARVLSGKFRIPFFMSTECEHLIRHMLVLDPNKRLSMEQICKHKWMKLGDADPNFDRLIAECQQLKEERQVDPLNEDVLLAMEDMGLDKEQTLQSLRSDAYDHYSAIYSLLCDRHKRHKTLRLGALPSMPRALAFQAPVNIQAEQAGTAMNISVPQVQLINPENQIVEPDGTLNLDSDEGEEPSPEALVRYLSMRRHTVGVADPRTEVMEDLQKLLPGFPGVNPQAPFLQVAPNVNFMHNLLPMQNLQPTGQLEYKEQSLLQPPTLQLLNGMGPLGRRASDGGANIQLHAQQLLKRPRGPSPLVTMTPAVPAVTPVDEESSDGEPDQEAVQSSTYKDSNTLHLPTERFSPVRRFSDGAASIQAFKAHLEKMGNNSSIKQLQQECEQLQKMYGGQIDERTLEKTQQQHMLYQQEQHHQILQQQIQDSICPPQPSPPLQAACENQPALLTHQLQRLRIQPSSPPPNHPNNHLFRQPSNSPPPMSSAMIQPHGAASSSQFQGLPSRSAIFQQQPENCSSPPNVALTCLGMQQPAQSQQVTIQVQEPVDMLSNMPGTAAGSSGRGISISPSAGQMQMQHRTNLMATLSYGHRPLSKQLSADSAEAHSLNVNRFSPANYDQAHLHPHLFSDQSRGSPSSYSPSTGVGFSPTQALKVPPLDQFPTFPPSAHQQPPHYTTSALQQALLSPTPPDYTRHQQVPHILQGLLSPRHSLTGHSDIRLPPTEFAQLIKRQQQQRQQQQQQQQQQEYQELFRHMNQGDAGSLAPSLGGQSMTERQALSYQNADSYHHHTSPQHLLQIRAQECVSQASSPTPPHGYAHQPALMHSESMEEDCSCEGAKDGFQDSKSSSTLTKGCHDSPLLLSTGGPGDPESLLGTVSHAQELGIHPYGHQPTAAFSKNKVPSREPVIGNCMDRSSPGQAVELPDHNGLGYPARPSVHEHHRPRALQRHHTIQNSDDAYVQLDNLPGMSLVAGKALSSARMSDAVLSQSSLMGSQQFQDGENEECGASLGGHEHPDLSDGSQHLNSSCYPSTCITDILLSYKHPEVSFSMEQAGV
Sequence of Cyclin-dependent kinase 7 (Homo sapiens) (P50613 whole entry): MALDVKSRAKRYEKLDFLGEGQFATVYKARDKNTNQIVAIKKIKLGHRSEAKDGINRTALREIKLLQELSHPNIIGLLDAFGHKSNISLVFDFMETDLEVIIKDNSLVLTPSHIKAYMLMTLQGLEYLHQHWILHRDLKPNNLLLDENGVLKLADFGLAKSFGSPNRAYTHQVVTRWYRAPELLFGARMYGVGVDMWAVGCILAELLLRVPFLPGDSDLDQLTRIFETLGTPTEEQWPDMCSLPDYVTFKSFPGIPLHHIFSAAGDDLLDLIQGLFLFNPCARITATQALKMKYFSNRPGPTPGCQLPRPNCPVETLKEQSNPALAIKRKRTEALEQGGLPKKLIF

inhibition [1]: 47% | inhibition [2]: 6%
Compound: CNC(=O)c1ccccc1Oc1nc(Nc2cc(OC)c(OC)c(OC)c2)ncc1Br

inhibition [3]: 11% | inhibition [4]: 0% | fold change (FC) [5]: 0.32
Compound: O=C(N[C@@H](C1CC1)C(F)(F)F)c1cc(-c2cnn3cc(-c4ccc(F)cc4)cnc23)cs1

fold change (FC) [6]: 0 | fold change (FC) [7]: 0.98 | inhibition [8]: 20% | fold change (FC) [9]: 0 | inhibition [10]: 8%
Compound: CC(C)[C@H](NC(=O)c1cc(-c2cnn3cc(-c4ccc(OCCN5CCCCC5)cc4)cnc23)cs1)C(F)(F)F
